Screens deposited in PubChem by several laboratories.
SDO1 yeast rescue: restores growth of sdo1-depleted yeast; S. cerevisiae sdo1-depleted JHY4D growth rescue, OD600 30 h; active compounds read high; pdr5 snq2 efflux-pump mutant strain; z-score at 10 µM; 140,000 tested, 0.21% active;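 active means z-score above 3 at both the 24 hr and the 30 hr optical density reads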;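 further: z-score against mean and SD of all compound wells on the same plate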
STAT1 activator: increases IFN-gamma driven STAT1 reporter signal | NIH 3T3 STAT1-luciferase reporter, luminescence; 100% = IFN-gamma alone, no compound | activation (% of control), % at 5.5 µM | 200,000 tested, 2.6% active | AID 932;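 active means activation above the screen-wide mean activation plus 3 SD, cut at about 130% in these data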;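 further: raw ratio to IFN-gamma control signal so 100% means no change and 0% no light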
FLuc inhib CS: Photinus pyralis luciferase inhibition counter-screen. ATPLite firefly luciferase biochemical luminescence, 10 min. inhibition, % at 10 µM. 200,000 tested, 1.5% active. AID 1006;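 active means inhibition above about 50% when tested at 10 µM, limit read from the data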
Target sequence (P08659 whole entry, looked up): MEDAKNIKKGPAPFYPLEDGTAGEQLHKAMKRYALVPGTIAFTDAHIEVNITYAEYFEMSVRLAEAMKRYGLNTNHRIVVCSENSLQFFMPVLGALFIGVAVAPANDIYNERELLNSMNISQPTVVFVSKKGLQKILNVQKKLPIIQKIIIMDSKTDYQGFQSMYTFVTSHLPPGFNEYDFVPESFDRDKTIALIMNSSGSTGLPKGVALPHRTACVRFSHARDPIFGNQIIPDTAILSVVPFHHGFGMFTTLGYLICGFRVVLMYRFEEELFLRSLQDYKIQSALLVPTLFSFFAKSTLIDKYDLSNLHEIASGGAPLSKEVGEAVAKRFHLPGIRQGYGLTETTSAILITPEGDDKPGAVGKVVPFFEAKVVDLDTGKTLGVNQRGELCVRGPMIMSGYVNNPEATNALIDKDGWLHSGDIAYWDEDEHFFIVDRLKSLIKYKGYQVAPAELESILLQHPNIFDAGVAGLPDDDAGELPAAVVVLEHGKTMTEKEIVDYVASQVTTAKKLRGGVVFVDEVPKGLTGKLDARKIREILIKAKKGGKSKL
NF-kB neuron act: raises NF-kB expression in human neuronal cells | NF-kB reporter expression; active compounds read high | fold change at 12.5 µM | 190,000 tested, 1.6% active; in the data active means fold change above about 3.3
FLuc stim CS: firefly luciferase counter-screen for stimulation assays. P08659. ATPlite luciferase biochemical, luminescence, 10 min; 0 = ATP-free wells, 1 = DMSO control. activation factor at 10 µM. 200,000 tested, under 10 active. AID 1027;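 active means luciferase activation factor, scaled between plate controls, of at least 2 with compound at 10 µM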
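Material: luciferase plus luciferin reagent, cell-free. Medium: PBS buffer for ATP. Also added: ATP substrate, dispensed from a 10.24 µM working solution in PBS. Doses: test compounds dosed from 2 mM stocks in 100% DMSO. Incubation: 10 min post-reagent at room temperature. Technique: light output (luminescence). Read-out basis: luminescence gain marking luciferase activators.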
APP 5'UTR act: activates APP 5'UTR luciferase reporter | AID 1276 | SH-SY5Y APP 5'UTR luciferase reporter, luminescence; zero percent = DMSO vehicle wells | 190,000 tested, 1% active | activation, % at 2 µM;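 active means activation above a set limit, based on mean plus 3 SD of controls, cut at about 140% in these data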
SDO1 rescue DR: SDO1-depleted yeast growth rescue confirmation | 440 tested, 44% active | shares compounds with SDO1 yeast rescue | OD recovery (concentration not given with the values) | AID 949 | S. cerevisiae JHY4D (SDO1-depleted) growth rescue, OD600, 30 h; active compounds read high; efflux-deficient strain, SNQ2 and PDR5 mutated;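 active means yeast growth recovered at 30 hours, either rising with dose fitted slope above 0.001 or with average optical density gain above 0.07, some results past the limit were not filed as active; inactive means growth falling with dose or no effect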;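 further: gain in OD600 from 0 h to 30 h averaged across all seven doses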
STAT1 act conf: STAT1 activation, confirmation assay | shares compounds with STAT1 activator | NIH 3T3 STAT1-luciferase reporter, IFN-gamma potentiation, luminescence; 100% = IFN-gamma EC80 alone, no compound | activation (% of control), % at 5.7 µM | 1,200 tested, 97% active;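 active means activation above a set limit carried over from the earlier primary STAT1 screen, cut at about 140% in these data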;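 further: simple ratio to median IFN-gamma plus DMSO wells so 0% means no light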
NFkB act: activates NF-kappaB, counter-screen to STAT1 activators; shares compounds with STAT1 activator; HEK293T NF-kB luciferase reporter, TNF-alpha stimulated, luminescence; 100% = TNF-alpha with vehicle only; activation (% of control), % at 5.7 µM; 1,200 tested, 43% active;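 active means activation above the mean of solvent-only control wells plus 3 SD, set per campaign, cut at about 130% in these data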;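 further: TNF-alpha given at a submaximal dose yielding about 80% of full reporter signal; values are well signal over median control so 100% means no change and 0% no light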
STAT3 act 2: human STAT3 activation in STAT1 activator counter-screen; shares compounds with STAT1 activator; U3A cells STAT3-luciferase reporter, IL-6, luminescence; cells lack STAT1; 100 = IL-6 alone, no compound effect; activation (% of control), % at 5.7 µM; 1,200 tested, 46% active; AID 1316;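 active means activation above the solvent-only control well mean plus 3 SD, set per plate batch, cut at about 110% in these data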;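 further: 0% = no luminescence and 100% = median IL-6 plus DMSO wells; higher means more STAT3 reporter activation so hits are non-selective activators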
* marks the source's active call; other numbers are inactive results; x = no result given. Sampled rows, rich in hits. Any-hit rate of the full collection: about 4.3%.

SMILES | SDO1 yeast rescue | STAT1 activator | FLuc inhib CS | NF-kB neuron act | FLuc stim CS | APP 5'UTR act | STAT1 act conf | NFkB act | STAT3 act 2 | others
O=C(C1CCCCC1)N(Cc1ccccc1)c1ccccn1 | 10.6* | 88.2 | -5.2 | 1.14 | 1.1 | -4.8 | x | x | x | SDO1 rescue DR=0.0783*
O=C(NCCNC1CCC(c2ccccc2)CC1)c1cccs1 (configuration not stated) | x | 98.6 | -3.2 | 0.79 | 1 | 8.6 | x | x | x
COc1ccc(-n2ncc(Cl)c(Cl)c2=O)cc1 | x | 105.6 | 5.3 | 1.07 | 0.9 | -91.5 | x | x | x
CC(=O)Nc1ccc(-c2csc(Nc3cccc(C)n3)n2)cc1 | x | 159.9* | -6.2 | 6.15* | 1.1 | 167.6* | 183.9* | 129.1 | 100.0
NC(=S)Nn1c(-c2ccccc2)nc2ccccc2c1=O | 10.8* | 92.6 | -5.6 | 1.17 | 1.1 | -0.8 | x | x | x | SDO1 rescue DR=0.0596
Cc1cc(-c2cccs2)n[nH]1 | -0.74 | 98.9 | -0.2 | 0.97 | 1 | 19.9 | x | x | x
O=C(c1ccc(Cl)cc1)c1cnc(-c2ccccc2)s1 | 1.37 | 102.5 | -1.2 | 1.33 | 1 | 7.7 | x | x | x
O=[N+]([O-])c1ccc2[nH]nc(-c3ccccc3)c2c1 | -1.14 | 100.6 | -5.8 | 1.7 | 1.1 | 20.9 | x | x | x
CC(C)(C)c1cc(CNC2CS(=O)(=O)C[C@@H]2O)cc(C(C)(C)C)c1O (some centres not stated) | 1.15 | 98.9 | -11.3 | 1.06 | 1.1 | x | x | x | x
OCc1cn(-c2ccccc2)nc1-c1cc2ccccc2o1 | x | 167.3* | 28.7 | 9.68* | 0.7 | 85.8 | 212.8* | 138.6* | 106.8
Cc1ccc(/C(O)=C2\C(=O)C(=O)N(CC(C)O)C2c2cccc(F)c2)cc1 (configuration not stated) | 2.65 | 93.9 | -8.7 | 1.2 | 1.1 | 10.1 | x | x | x | SDO1 rescue DR=0.0652
Oc1ccc(-c2csc(Nc3ncccn3)n2)c(O)c1 | x | 175.9* | 26.0 | 8.09* | 0.7 | 154.5* | 215.8* | 144.4* | 108.9
Cc1ccccc1NC(NC(=O)OCCn1c([N+](=O)[O-])cnc1C)C(Cl)(Cl)Cl (configuration not stated) | 8.32* | 101.3 | -1.1 | 1.26 | 1 | 1.0 | x | x | x | SDO1 rescue DR=0.104*
NS(=O)(=O)c1ccc(NC(=O)CSC2=NC(=O)C(c3ccccc3)C(=O)N2)cc1 (configuration not stated) | 8.68* | 104.6 | -7.7 | 1 | 1.1 | -1.1 | x | x | x | SDO1 rescue DR=0.0484
CCOC(=O)CNC(=O)c1ccc(OCC(F)(F)F)cc1 | x | 117.1 | 43.1 | 0.96 | 0.6 | 4.8 | x | x | x
Cc1ccc(NC(=O)c2ccccn2)c(Br)c1 | x | 152.1* | 48.8 | 6.92* | 0.5 | 152.8* | 199.6* | 125.9 | 110.3
Cc1nc2c(-c3ccccc3)c(C)nn2c(N)c1-c1ccccc1 | -2.04 | 158.9* | 67.9* | 2.25 | 0.3 | 198.8* | 206.2* | 141.1* | 109.9
CC(C)CNC(=O)COc1cccc(C(=O)NCc2ccccc2)c1 | 0.18 | 95.4 | 0.5 | 0.92 | 1 | 4.6 | x | x | x
CCc1nnc(NC(=O)C2CCCN(S(=O)(=O)c3ccc(OC)cc3)C2)s1 (configuration not stated) | x | 93.3 | -7.3 | 0.78 | 1.1 | -5.3 | x | x | x
c1cncc(-c2csc(NCc3ccco3)n2)c1 | 0.98 | 110.0 | 8.3 | 1.48 | 0.9 | 3.0 | x | x | x
Nc1cccc(C(=O)OCC(=O)c2ccccc2)c1 | 0.14 | 181.2* | 68.7* | 1.16 | 0.3 | 114.1 | 180.9* | 121.2 | 117.3*
Cc1oc2cc(O)ccc2c(=O)c1-c1cnn(-c2ccccc2)c1 | 4.97* | 92.9 | 4.2 | 2.01 | 1 | 20.4 | x | x | x | SDO1 rescue DR=0.0644
CNC(=O)c1c(NC(=O)c2nc3ccccc3s2)sc2c1CCC2 | -0.25 | 168.7* | 1.2 | 0.52 | 1 | 78.8 | 189.4* | 136.0* | 132.6* | SDO1 rescue DR=0.0382
CC1(C(=O)OCc2cc(=O)n3cc(Br)ccc3n2)CC1(Cl)Cl (configuration not stated) | x | 161.2* | 7.3 | 1.21 | 0.9 | 82.0 | 167.7* | 124.3 | 100.2
Oc1[nH]c2ccccc2c1C=Nc1ccc2c(c1)OCO2 | -0.59 | 191.7* | 35.7 | 4.88* | 0.6 | 141.4* | 263.3* | 144.2* | 103.2
SMILES | SDO1 yeast rescue | STAT1 activator | FLuc inhib CS | NF-kB neuron act | FLuc stim CS | APP 5'UTR act | STAT1 act conf | NFkB act | STAT3 act 2 | others
O=c1[nH]c(SCc2n[nH]c(=S)n2-c2ccccc2)nc2sc3c(c12)CCC3 | 0.9 | 95.0 | -0.2 | 1.05 | 1 | -6.8 | x | x | x
CC1CCc2c(sc(NC(=O)C3CCCO3)c2C#N)C1 (configuration not stated) | x | 153.5* | 14.6 | 4.62* | 0.9 | 143.7* | 168.5* | 134.0* | 114.5*
COc1cc(/C(C)=N/Nc2ccc(C(=O)O)cc2)cc(OC)c1OC | 1.22 | 95.9 | -3.9 | 1.23 | 1 | 65.5 | x | x | x
O=C(COC(=O)CNC(=O)c1ccccc1)Nc1ccc2c(c1)OCO2 | x | 93.1 | 1.9 | 1.11 | 1 | 6.0 | x | x | x
O=C(NCc1ccc2c(c1)OCO2)c1ccccn1 | 0.48 | 98.5 | -8.8 | 2.57 | 1.1 | 38.9 | x | x | x
N/C(=N\OC(=O)C12CC3CC(CC(C3)C1)C2)c1cccnc1 | -1.74 | 110.8 | 27.0 | 1.51 | 0.7 | 18.9 | x | x | x
O=C(Nc1nccs1)c1ccc(COc2ccccc2Cl)o1 | x | 116.3 | 5.0 | 1.82 | 0.9 | 5.0 | x | x | x
Cn1ccc(C(=O)Nc2ccc(Br)cc2Br)n1 | -0.4 | 168.0* | 20.6 | 7.56* | 0.8 | 142.7* | 199.6* | 124.1 | 101.8
O=c1/c(=C/c2ccccn2)sc2nc3ccccc3n12 | -0.09 | 183.9* | 76.2* | 4.79* | 0.2 | 66.3 | 288.9* | 138.0* | 158.3*
CCCCCCCC(=O)NC(Nc1ccc(S(N)(=O)=O)cc1)C(Cl)(Cl)Cl (configuration not stated) | 3.12* | 98.3 | -2.6 | 0.66 | 1 | -2.4 | x | x | x | SDO1 rescue DR=0.104*
CCOC(=O)c1ccc(OS(=O)(=O)c2ccccc2)c(OC)c1 | -0.12 | 174.2* | 3.0 | 3.8* | 1 | 113.5 | 184.8* | 141.2* | 122.6*
Cc1ccc(C(=O)NNC(=O)CCC(=O)Nc2cc(C)on2)cc1 | 1.94 | 100.8 | -0.8 | 1.03 | 1 | 4.3 | x | x | x
COc1cc(C=C(C(C)=O)C(C)=O)ccc1O | 1.7 | 94.6 | -7.2 | 1.33 | 1.1 | 0.3 | x | x | x
CC(=O)N1CCC(=NNC(=O)c2cccs2)CC1 | 1.32 | 159.5* | -7.5 | 1.12 | 1.1 | 116.7 | 118.9 | 109.4 | 104.5
